From ChEMBL document CHEMBL5316295, “Systematic Design of Adenosine Analogs as Inhibitors of a Clostridioides difficile-Specific DNA Adenine Methyltransferase Required for Normal Sporulation and Persistence” (J Med Chem, 2023)
The source made the active and inactive calls. No cut-off for these calls is given here.

Columns and labels:
[1] = (§1) Inhibition of Clostridioides difficile-specific DNA adenine methyltransferase mediated methylation using 5'-CGA TTC AAA AAG TCC CAA G-3' and 3'-GCT AAG TTT TTC AGG GTT C-5' as substrate and SAM as cosubstrate preincubated for 5 mins followed by substrate and cosubstrate addition and measured after 3 mins by MTase glo assay
[2] = Binding affinity to Clostridioides difficile-specific DNA adenine methyltransferase by MicroCal PEAQ-ITC instrument analysis
[3] = Binding affinity to Clostridioides difficile-specific DNA adenine methyltransferase PDB 7RFM by MicroCal PEAQ ITC analysis
Method in brief: (§2)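 CamA (pXC2184 construct) in 325 mM NaCl, 20 mM Tris–HCl pH 7.5, 0.5 mM TCEP, 10% DMSO at 25 °C; 200–900 μM compound titrated into 20–60 μM protein (0.2 μL initial injection then 18 × 2 μL; reverse titration for poorly soluble compounds). Data fitted to a one-site model with offset subtracted to obtain K_D.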

[4] = as §1, with “PDB 7RFM” for “mediated methylation”, “MTase-Glo” for “MTase glo”
Method in brief: (§3)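 Then 2.5 μM 19-bp dsDNA and 40 μM SAM were added, 3 min at ~22 °C, TFA quench (0.1%). Luminescent SAH readout against a serially diluted SAH standard curve; IC50 and Hill slope reported.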

[5] = Binding affinity to Clostridioides difficile-specific DNA adenine methyltransferase PDB 8CXS by MicroCal PEAQ ITC analysis
Method in brief: (§4)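 Test compound (200–900 μM) titrated into CamA (20–60 μM) at 25 °C in 325 mM NaCl, 20 mM Tris–HCl pH 7.5, 0.5 mM TCEP, 10% DMSO; 0.2 μL initial plus 18 × 2 μL injections. Reverse titration used for poorly soluble compounds. Data fitted to a one-site model with offset subtracted; K_D, ΔH, −TΔS and ΔG derived from the fit.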

[6] = as §1, with “PDB 8CXS” for “mediated methylation”, “MTase-Glo” for “MTase glo”
Method in brief: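 Reaction started with 2.5 μM dsDNA and 40 μM SAM (final), run 3 min, then quenched with 0.1% TFA. SAH measured by MTase-Glo luminescence against an SAH standard curve.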

Clostridioides difficile [7] = assay: as §1, with “as cosubstrate at 1 to 10 uM preincubated for” for “as cosubstrate preincubated for”; conditions: dose 1-10 µM, time 8.0 min
[8] = target: Protein arginine N-methyltransferase 1 (Homo sapiens) (UniProt Q99873); assay: (§5) Inhibition of PRMT1 (unknown origin) using histone H4 as substrate and 3H-SAM as cosubstrate at 10 uM pretreated with compound for 20 mins in presence of histone H4 followed by cosubstrate addition and measured after 1 hr; conditions: time 80.0 min
Protein arginine N-methyltransferase 1 (Homo sapiens), sequence (Q99873 whole entry, looked up): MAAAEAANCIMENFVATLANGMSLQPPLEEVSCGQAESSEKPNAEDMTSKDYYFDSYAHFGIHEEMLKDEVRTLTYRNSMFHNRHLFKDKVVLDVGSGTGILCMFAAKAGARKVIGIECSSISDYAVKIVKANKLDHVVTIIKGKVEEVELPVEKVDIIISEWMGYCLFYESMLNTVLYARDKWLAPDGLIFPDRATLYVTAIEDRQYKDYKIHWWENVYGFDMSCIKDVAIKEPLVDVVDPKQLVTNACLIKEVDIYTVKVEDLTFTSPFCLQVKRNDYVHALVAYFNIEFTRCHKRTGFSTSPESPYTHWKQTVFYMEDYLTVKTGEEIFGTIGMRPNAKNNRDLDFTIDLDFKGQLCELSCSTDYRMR
Method in brief: (§6)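 Enzymes (DOT1L 1 nM; EZH2, G9a, PRMT1 5 nM) mixed with substrate (0.05 mg/mL oligonucleosomes for DOT1L; 0.05 mg/mL core histone for EZH2; 5 μM H3 1–21 peptide for G9a; 5 μM H4 for PRMT1). Compound (10 μM) added for 20 min at room temperature, then 1 μM ³H-SAM for 1 h at 30 °C; filter-paper read-out. Triplicates, mean ± SD.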

[9] = target: T1, Histone-lysine N-methyltransferase EHMT2 (Homo sapiens) (UniProt Q96KQ7); assay: as §5, with “human G9a (913 to 1193 residues) expressed in Escherichia coli BL21 (DE3)-gold cells” for “PRMT1 (unknown origin)”, “H3 (1 to 21 residues)” for “H4”; conditions: time 80.0 min; method in brief: as §6
T1 sequence (whole entry): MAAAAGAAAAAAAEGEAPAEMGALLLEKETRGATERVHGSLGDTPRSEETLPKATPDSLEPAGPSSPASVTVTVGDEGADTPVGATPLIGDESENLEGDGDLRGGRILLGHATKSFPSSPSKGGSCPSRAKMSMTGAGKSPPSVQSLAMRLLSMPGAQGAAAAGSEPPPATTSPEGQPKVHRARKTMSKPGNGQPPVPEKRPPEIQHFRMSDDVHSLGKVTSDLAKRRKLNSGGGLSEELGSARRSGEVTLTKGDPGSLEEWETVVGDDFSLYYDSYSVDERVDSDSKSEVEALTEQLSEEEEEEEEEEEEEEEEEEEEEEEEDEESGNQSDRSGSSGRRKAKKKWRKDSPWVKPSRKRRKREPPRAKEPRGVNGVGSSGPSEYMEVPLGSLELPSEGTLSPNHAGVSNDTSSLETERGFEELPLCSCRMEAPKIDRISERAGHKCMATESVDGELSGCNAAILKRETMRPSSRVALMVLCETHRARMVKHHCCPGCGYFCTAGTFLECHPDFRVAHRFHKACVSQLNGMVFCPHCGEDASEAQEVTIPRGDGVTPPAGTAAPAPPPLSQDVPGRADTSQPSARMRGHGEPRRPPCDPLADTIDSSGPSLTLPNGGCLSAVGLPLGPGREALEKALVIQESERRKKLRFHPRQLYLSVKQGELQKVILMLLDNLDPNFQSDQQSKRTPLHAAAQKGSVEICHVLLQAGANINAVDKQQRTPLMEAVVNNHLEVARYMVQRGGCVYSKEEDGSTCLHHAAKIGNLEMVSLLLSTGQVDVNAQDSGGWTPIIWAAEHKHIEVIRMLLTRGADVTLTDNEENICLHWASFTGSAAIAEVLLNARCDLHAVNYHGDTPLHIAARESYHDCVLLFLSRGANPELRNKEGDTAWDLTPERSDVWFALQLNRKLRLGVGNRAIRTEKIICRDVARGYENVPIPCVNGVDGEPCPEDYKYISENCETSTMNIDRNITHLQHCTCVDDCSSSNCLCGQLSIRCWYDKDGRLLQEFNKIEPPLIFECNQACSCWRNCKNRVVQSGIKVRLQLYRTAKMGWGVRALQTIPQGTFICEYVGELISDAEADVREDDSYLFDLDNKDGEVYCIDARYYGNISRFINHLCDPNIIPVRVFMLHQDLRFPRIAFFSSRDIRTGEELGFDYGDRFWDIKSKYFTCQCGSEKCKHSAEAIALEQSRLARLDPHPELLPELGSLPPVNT

[10] = target: Histone-lysine N-methyltransferase, H3 lysine-79 specific (Homo sapiens) (UniProt Q8TEK3); assay: Inhibition of human DOT1L using oligonucleosome as substrate and 3H-SAM as cosubstrate at 10 uM pretreated with compound for 20 mins in presence of oligonucleosome followed by cosubstrate addition and measured after 1 hr; conditions: time 80.0 min; method in brief: as §6
Histone-lysine N-methyltransferase, H3 lysine-79 specific (Homo sapiens), sequence (Q8TEK3 whole entry, looked up): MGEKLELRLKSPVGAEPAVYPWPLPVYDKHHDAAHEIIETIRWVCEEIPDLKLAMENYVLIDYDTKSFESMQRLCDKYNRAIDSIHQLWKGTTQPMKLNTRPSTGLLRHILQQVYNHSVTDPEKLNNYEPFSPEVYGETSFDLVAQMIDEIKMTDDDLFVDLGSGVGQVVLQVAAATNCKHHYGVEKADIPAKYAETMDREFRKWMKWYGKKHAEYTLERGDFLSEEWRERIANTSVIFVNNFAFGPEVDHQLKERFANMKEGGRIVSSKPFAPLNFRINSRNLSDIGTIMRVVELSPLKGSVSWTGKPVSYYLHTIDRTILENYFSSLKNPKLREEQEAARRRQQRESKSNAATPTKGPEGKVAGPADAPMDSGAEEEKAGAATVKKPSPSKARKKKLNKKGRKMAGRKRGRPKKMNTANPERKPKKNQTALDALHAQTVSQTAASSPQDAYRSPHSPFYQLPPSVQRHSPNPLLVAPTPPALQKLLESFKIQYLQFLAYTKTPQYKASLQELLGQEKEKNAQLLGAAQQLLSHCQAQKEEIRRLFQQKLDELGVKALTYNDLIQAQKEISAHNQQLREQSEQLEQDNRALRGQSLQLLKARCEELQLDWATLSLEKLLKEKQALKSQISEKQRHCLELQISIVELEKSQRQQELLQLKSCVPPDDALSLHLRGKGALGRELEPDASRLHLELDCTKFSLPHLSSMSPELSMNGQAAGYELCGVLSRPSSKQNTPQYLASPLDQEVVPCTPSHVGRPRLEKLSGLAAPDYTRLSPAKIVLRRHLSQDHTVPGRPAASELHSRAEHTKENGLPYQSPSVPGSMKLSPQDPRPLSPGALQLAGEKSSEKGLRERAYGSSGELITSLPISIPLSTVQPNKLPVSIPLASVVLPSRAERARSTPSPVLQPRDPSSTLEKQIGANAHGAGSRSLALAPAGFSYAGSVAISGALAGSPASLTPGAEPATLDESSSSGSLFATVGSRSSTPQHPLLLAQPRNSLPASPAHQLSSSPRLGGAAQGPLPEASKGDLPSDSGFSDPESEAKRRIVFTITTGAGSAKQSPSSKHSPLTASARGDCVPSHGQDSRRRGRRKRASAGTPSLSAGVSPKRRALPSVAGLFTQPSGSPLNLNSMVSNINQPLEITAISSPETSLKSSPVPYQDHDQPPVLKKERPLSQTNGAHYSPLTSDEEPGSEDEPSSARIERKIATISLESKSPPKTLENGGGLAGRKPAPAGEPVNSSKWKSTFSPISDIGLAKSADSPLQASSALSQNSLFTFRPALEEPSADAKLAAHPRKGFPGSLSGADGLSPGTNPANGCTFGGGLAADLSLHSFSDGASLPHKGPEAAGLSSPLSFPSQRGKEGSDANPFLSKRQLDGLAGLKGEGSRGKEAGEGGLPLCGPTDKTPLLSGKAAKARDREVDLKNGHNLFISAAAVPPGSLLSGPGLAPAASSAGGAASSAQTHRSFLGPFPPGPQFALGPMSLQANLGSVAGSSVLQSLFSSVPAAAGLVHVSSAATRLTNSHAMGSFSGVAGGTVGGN

[11] = Binding affinity to Clostridioides difficile-specific DNA adenine methyltransferase PDB 7RFL by MicroCal PEAQ ITC analysis; method in brief: as §2
[12] = as §1, with “PDB 7RFL” for “mediated methylation”, “MTase-Glo” for “MTase glo”; method in brief: as §3
Clostridioides difficile [13] = assay: (§7) Inhibition of Clostridioides difficile-specific DNA adenine methyltransferase using 5'-CGA TTC AAA AAG TCC CAA G-3' and 3'-GCT AAG TTT TTC AGG GTT C-5' as substrate and SAM as cosubstrate at 50 uM preincubated for 5 mins followed by substrate and cosubstrate addition and measured after 3 mins by MTase-Glo assay; conditions: time 8.0 min
[14] = target: DNMT3A-DNMT3L (Mus musculus) (UniProt O88508+Q9CWR8); assay: Inhibition of mouse DNMT3A/DNMT3L using 5'-G CATGCGTTCTAATTAGAAUGCATG-3' and 3'-GTA CGS AAG ATT AAT CTT GCG TAC G-5' as substrate and SAM as cosubstrate at 10 uM incubated for 1 hr; type: protein-complex assay
DNMT3A-DNMT3L (Mus musculus), sequence (Q9CWR8 whole entry, looked up, other chains not shown): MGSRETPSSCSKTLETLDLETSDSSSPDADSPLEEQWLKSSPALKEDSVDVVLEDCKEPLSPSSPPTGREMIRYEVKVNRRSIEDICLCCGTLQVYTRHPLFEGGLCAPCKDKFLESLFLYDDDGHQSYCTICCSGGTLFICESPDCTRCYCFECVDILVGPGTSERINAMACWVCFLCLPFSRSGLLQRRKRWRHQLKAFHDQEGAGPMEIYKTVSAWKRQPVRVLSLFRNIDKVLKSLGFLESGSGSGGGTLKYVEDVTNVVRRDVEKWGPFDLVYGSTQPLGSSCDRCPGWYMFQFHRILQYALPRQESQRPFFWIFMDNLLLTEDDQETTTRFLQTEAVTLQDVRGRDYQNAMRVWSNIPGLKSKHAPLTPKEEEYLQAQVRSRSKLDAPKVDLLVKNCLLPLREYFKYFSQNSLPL
Method in brief: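 Dnmt3a-3L (0.5 μM) with 5 μM dsDNA, 25 μM SAM and 10 μM inhibitor in 20 mM Tris pH 7.5, 40 mM NaCl, 4 mM DTT, 20% glycerol, run 1 h at 37 °C.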

[15] = target: mRNA (2'-O-methyladenosine-N(6)-)-methyltransferase (Homo sapiens) (UniProt Q9H4Z3); assay: Inhibition of human PCIF1 using m7GpppAmG as substrate and SAM as cosubstrate at 10 uM incubated for 15 mins
mRNA (2'-O-methyladenosine-N(6)-)-methyltransferase (Homo sapiens), sequence (Q9H4Z3 whole entry): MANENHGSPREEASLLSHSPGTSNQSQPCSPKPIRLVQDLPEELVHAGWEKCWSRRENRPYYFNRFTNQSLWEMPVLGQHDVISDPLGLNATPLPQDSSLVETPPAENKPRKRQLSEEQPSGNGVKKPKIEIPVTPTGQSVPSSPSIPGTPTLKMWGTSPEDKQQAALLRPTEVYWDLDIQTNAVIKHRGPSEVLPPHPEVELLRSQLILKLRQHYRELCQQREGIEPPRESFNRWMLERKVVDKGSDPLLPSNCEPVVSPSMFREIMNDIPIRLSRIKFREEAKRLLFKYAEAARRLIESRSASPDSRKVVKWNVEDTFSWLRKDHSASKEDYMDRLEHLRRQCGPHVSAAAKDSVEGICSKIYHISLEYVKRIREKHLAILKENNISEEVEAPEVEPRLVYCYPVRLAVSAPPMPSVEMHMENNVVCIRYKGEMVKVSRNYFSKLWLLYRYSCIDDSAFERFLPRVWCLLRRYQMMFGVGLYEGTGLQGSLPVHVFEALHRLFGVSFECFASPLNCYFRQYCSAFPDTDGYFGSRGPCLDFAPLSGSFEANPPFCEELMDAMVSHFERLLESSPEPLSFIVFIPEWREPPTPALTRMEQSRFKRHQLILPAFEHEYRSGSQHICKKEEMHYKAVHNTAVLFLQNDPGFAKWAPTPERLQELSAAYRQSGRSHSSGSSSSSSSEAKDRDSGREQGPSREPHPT
Method in brief: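 Enzyme 0.1 μM with 5 μM RNA, 30 μM SAM and 10 μM inhibitor at ~22 °C in 50 mM Tris–HCl pH 7.5, 100 mM NaCl, 1 mM DTT, 0.25% DMSO. PCIF1 run 15 min with capped RNA; MettL5-Trm112 run 1 h with ssRNA.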

[16] = Binding affinity to Clostridioides difficile-specific DNA adenine methyltransferase PDB 7RFK by MicroCal PEAQ ITC analysis; method in brief: as §2
[17] = as §7, with “methyltransferase PDB 7RFK” for “methyltransferase”, “cosubstrate” for “cosubstrate at 50 uM”; method in brief: as §3
Caulobacter vibrioides = assay: Inhibition of Caulobacter vibrioides CcrM using 5'-CGA TTC AAA AAG TCC CAA G-3' and 3'-GCT AAG TTT TTC AGG GTT C-5' as substrate and SAM as cosubstrate at 10 uM incubated for 5 mins
Method in brief: (§8)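 Conditions were enzyme 0.1 μM, DNA 5 μM, SAM 30 μM, inhibitor 10 μM, at ~22 °C in 50 mM Tris–HCl pH 7.5, 100 mM NaCl, 1 mM DTT, 0.25% DMSO, run 5 min. Substrate and SAM levels were above K_M.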

[18] = target: T2, DNA adenine methylase (Escherichia coli K-12) (UniProt P0AEE8); assay: Inhibition of Escherichia coli Dam using 5'-CCG CGG ATC CTG CT-3' and 3'-GGC GCC TAG GAC GA-5' as substrate and SAM as cosubstrate at 10 uM incubated for 5 mins; method in brief: as §8
T2 sequence (whole entry): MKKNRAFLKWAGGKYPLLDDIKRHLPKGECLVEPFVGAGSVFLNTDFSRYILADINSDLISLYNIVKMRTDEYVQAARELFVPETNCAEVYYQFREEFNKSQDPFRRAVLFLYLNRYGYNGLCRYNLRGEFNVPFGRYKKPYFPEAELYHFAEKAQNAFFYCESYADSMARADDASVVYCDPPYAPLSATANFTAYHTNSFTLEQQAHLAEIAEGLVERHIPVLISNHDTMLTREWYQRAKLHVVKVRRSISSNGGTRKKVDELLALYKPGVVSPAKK

[19] = Binding affinity to Clostridioides difficile-specific DNA adenine methyltransferase by MicroCal PEAQ ITC analysis; method in brief: as §4
Clostridioides difficile [20] = assay: Binding affinity to Clostridioides difficile-specific DNA adenine methyltransferase assessed as change in enthalpy by MicroCal PEAQ-ITC instrument analysis; method in brief: as §4

| SMILES | IC50 [1] | Kd [2] | other results |
| --- | --- | --- | --- |
| OC[C@H]1O[C@@H](n2cnc3c(N[C@H]4CCc5ccccc54)ncnc32)[C@H](O)[C@@H]1O | 43 µM | 49 µM | – |
| CC(C)N(CCCNC(=O)Nc1ccc(C(C)(C)C)cc1)C[C@H]1O[C@@H](n2ccc3c(N)ncnc32)[C@H](O)[C@@H]1O | – | – | Kd [3]: 18 µM; IC50 [4]: 43 µM |
| CSC[C@H]1O[C@@H](n2cnc3c(N)ncnc32)[C@H](O)[C@@H]1O [METHYLTHIOADENOSINE] | 18 µM | 11 µM | Kd [5]: 10 µM; IC50 [6]: 18 µM |
| OC[C@H]1O[C@@H](n2cnc3c(NCCCC4CCNCC4)ncnc32)[C@H](O)[C@@H]1O | 3.8 µM | – | – |
| CC(C)(C)OC(=O)NCCC1CCN(c2ncnc3c2ncn3[C@@H]2O[C@H](CO)[C@@H](O)[C@H]2O)CC1 | – | – | inhibition (Clostridioides difficile [7]): inactive |
| OC[C@H]1O[C@@H](n2cnc3c(NCc4ccccc4)ncnc32)[C@H](O)[C@@H]1O [N6-BENZYLADENOSINE] | 15 µM | 13 µM | – |
| OC[C@H]1O[C@@H](n2cnc3c(NCCc4ccccc4)ncnc32)[C@H](O)[C@@H]1O | 2.5 µM | 2.9 µM | – |
| Nc1ccc(CCCNc2ncnc3c2ncn3[C@@H]2O[C@H](CO)[C@@H](O)[C@H]2O)cc1 | 1.4 µM | 1.5 µM | – |
| OC[C@H]1O[C@@H](n2cnc3c(NCCCCCc4ccccc4)ncnc32)[C@H](O)[C@@H]1O | 1.3 µM | 1.3 µM | – |
| Nc1ncnc2c1ncn2[C@@H]1O[C@H](CSCC[C@H](N)C(=O)O)[C@@H](O)[C@H]1O | – | – | inhibition [8]: Active; inhibition [9]: Active; inhibition [10]: Active |
| CC(C)N(CCCNC(=O)Nc1ccc(C(C)(C)C)cc1)C[C@H]1O[C@@H](n2cc(Br)c3c(N)ncnc32)[C@H](O)[C@@H]1O | – | – | Kd [11]: 6.3 µM; IC50 [12]: 4.7 µM; inhibition (Clostridioides difficile [13]): Active |
| CC(C)(C)OC(=O)N1CCC2(CCN(c3ncnc4c3ncn4[C@@H]3O[C@H](CO)[C@@H](O)[C@H]3O)CC2)C1 | – | – | inhibition (Clostridioides difficile [7]): inactive |
| CC(C)(C)OC(=O)N1CCC(CNc2ncnc3c2ncn3[C@@H]2O[C@H](CO)[C@@H](O)[C@H]2O)CC1 | 2 µM | 1.1 µM | – |
| Nc1ncnc2c1ncn2[C@@H]1O[C@H](C[C@@H](N)CC[C@H](N)C(=O)O)[C@@H](O)[C@H]1O [SINEFUNGIN] | – | – | inhibition [14]: Active; inhibition [15]: Active; Kd [16]: 23 µM; IC50 [17]: 24 µM; inhibition (Caulobacter vibrioides): Active; inhibition [18]: Active |
| OC[C@H]1O[C@@H](n2cnc3c(NCc4ccc(O)cc4)ncnc32)[C@H](O)[C@@H]1O | 4.8 µM | 5.3 µM | – |
| OC[C@H]1O[C@@H](n2cnc3c(NCCCCc4ccccc4)ncnc32)[C@H](O)[C@@H]1O | 1.6 µM | 1.6 µM | – |
| OC[C@H]1O[C@@H](n2cnc3c(NCCCc4ccccc4)ncnc32)[C@H](O)[C@@H]1O | 0.7 µM | 0.5 µM | – |
| Nc1ncnc2c1ncn2[C@@H]1O[C@H](CO)[C@@H](O)[C@H]1O [ADENOSINE] | – | – | Kd [19]: > 70 µM |
| Nc1ccc(CNc2ncnc3c2ncn3[C@@H]2O[C@H](CO)[C@@H](O)[C@H]2O)cc1 | 10 µM | 14 µM | deltaH (Clostridioides difficile [20]): -12.2 kcal/mol |
| Nc1ccc(CCNc2ncnc3c2ncn3[C@@H]2O[C@H](CO)[C@@H](O)[C@H]2O)cc1 | – | 18 µM | – |
